According to PMC9463373 (Heliyon, 2022):
“Also recorded” adds a separate entry of the source. Each block holds one molecule with its values, some of them ahead of it.

Experiments:
[1] = biological target: P-glycoprotein (Homo sapiens, UniProt P08183); assay: Rhodamine 123 retention by flow cytometry; type: cell-based
Procedure, shortened: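 COLO 205 (parental) and multidrug-resistant COLO 320 cells at 2×10^6/mL in serum-free RPMI 1640. Test compound preincubated 10 min at room temperature, then rhodamine 123 (5.2 µM final) added for 20 min at 37 °C. Cells washed twice and resuspended in PBS. FL-1 mean fluorescence read by flow cytometry against an untreated baseline. Tariquidar positive control at 0.2 µM final. FAR = (MDR treated/MDR control)/(parental treated/parental control).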

[2] = system: Escherichia coli AG100; assay: Real-time ethidium bromide accumulation assay; type: cell-based; conditions: E. coli AG100, ethidium bromide accumulation, minute 60, positive control 50 μM
Procedure, shortened: (§1)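 Bacteria were grown to OD600 0.6 (E. coli AG100 in LB; S. aureus in TSB), PBS-washed and resuspended in PBS. Test compound at ½ MIC (100 μM if MIC >100) in PBS with 2 μg/mL EB, mixed 1:1 with the suspension. Fluorescence (ex 525/em 615 nm) read each minute for 1 h. Positive controls: CCCP 50 μM (E. coli), reserpine 25 μM (S. aureus). RFI taken from the accumulation curves.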

[3] = system: Staphylococcus aureus ATCC; assay: Real-time ethidium bromide accumulation assay; type: cell-based
Procedure, shortened: as §1

[4] = system: multidrug resistant COLO 320 colonic adenocarcinoma cells overexpressing the ABCB1 transporter; assay: Checkerboard combination assay with doxorubicin; type: cell-based, human; conditions: for effects with doxorubicin (in words): at certain / particular concentrations; for Type of interaction / Combination index (CI): with doxorubicin; for Combination index (CI): CI at ED50
Procedure, shortened: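 Test compounds diluted against doxorubicin in a checkerboard on ABCB1-overexpressing COLO 320 cells (RPMI 1640, 10% heat-inactivated FBS), 6 × 10³ cells/well. Incubated 72 h at 37 °C in 5% CO2. MTT added for 4 h, then SDS in 0.01 M HCl overnight. OD read at 540/630 nm. CI at ED₅₀ by Chou-Talalay median-effect: CI <1 synergism, =1 additive, >1 antagonism.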

[5] = concentration 0.2 μM, positive control, rhodamine 123
[6] = concentration 2 μM, rhodamine 123
[7] = concentration 2 μM, rhodamine 123, COLO 320 vs COLO 205
[8] = concentration 20 μM, rhodamine 123
[9] = concentration 20 μM, rhodamine 123, COLO 320 vs COLO 205
[10] = ratio 23.2:1, starting concentration 200 μM
[11] = ratio 46.4:1, starting concentration 200 μM
[12] = ratio 92.8:1, starting concentration 200 μM
[13] = ratio 185.6:1, starting concentration 200 μM
[14] = ratio 371.2:1, starting concentration 200 μM
[15] = ratio 742.5:1, starting concentration 200 μM
[16] = minute 60, ½ MIC concentration (or 100 μM)
[17] = ratio 17.42:1, starting concentration 150 μM
[18] = ratio 34.84:1, starting concentration 150 μM
[19] = ratio 69.68:1, starting concentration 150 μM
[20] = ratio 139.36:1, starting concentration 150 μM
[21] = ratio 278.72:1, starting concentration 150 μM
[22] = ratio 557.44:1, starting concentration 150 μM
[23] = ratio 18.4:1, starting concentration 80 μM
[24] = ratio 36.8:1, starting concentration 80 μM
[25] = ratio 73.6:1, starting concentration 80 μM
[26] = ratio 147.2:1, starting concentration 80 μM
[27] = ratio 294.4:1, starting concentration 80 μM

P-glycoprotein, sequence (P08183 whole entry): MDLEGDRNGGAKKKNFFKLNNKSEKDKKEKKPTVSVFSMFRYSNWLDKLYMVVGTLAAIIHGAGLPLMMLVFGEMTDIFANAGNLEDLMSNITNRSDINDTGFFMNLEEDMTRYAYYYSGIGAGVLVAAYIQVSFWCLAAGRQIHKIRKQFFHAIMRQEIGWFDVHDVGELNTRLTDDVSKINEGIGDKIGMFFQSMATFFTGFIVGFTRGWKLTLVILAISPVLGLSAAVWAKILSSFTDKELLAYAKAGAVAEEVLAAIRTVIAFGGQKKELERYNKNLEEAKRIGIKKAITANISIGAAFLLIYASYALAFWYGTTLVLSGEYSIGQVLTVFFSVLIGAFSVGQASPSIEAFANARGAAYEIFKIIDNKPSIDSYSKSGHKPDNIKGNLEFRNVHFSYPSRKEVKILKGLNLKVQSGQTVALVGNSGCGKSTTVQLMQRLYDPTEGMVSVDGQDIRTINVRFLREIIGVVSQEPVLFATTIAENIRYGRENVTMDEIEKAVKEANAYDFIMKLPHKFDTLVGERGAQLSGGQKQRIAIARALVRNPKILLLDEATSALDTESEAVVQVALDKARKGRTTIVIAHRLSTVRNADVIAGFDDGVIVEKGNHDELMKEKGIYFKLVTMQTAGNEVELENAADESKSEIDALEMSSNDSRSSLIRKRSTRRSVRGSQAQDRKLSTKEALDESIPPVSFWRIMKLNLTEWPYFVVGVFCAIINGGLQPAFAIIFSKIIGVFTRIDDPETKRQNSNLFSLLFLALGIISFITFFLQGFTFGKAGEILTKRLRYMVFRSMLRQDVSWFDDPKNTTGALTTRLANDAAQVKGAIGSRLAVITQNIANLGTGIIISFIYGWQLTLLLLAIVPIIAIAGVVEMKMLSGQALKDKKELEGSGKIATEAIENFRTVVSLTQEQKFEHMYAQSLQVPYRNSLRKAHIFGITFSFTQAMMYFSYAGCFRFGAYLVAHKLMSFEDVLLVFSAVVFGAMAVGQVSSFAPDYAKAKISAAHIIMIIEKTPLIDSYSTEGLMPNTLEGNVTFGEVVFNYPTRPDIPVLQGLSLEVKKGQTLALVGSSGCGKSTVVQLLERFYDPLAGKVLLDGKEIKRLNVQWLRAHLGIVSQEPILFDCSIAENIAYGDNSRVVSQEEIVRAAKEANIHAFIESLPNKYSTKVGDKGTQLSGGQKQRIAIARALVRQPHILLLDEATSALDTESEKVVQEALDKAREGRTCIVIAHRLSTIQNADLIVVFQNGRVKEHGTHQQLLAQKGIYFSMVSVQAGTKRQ

FAR (fluorescence activity ratio) [1, 5]: 11.44
FL-1 (mean fluorescence intensity of the cells) [1, 5]: 88.20
SMILES: COc1cc2c(cc1OC)CN(CCc1ccc(NC(=O)c3cc(OC)c(OC)cc3NC(=O)c3cnc4ccccc4c3)cc1)CC2 [Tariquidar, reference compound]

SMILES: N#CC(C#N)=NNc1cccc(Cl)c1 [CCCP]
relative fluorescence index (RFI) [2]: 1.34

SMILES: COC(=O)[C@H]1[C@H]2C[C@@H]3c4[nH]c5cc(OC)ccc5c4CCN3C[C@H]2C[C@@H](OC(=O)c2cc(OC)c(OC)c(OC)c2)[C@@H]1OC [reserpine, reference compound]
relative fluorescence index (RFI) ([3]; minute 60, positive control 25 μM): 2.77

FL-1 (mean fluorescence intensity of the cells) [1, 6]: 8.01
FAR (fluorescence activity ratio) [1, 7]: 1.04
FL-1 (mean fluorescence intensity of the cells) [1, 8]: 15.60
FAR (fluorescence activity ratio) [1, 9]: 2.02
SMILES: COc1cc2ccc(=O)oc2cc1OC [Compound 3, 6,7-dimethoxycoumarin]
effects with doxorubicin (in words) [4]: synergistic effects; also recorded: antagonistic effects
Type of interaction [4, 10]: antagonism
Combination index (CI) [4, 10]: 2.06
Type of interaction [4, 11]: moderate antagonism
Combination index (CI) [4, 11]: 1.22
Type of interaction [4, 12]: moderate synergism
Combination index (CI) [4, 12]: 0.81
Type of interaction [4, 13]: moderate synergism
Combination index (CI) [4, 13]: 0.75
Type of interaction [4, 14]: synergism
Combination index (CI) [4, 14]: 0.62
Type of interaction [4, 15]: synergism
Combination index (CI) [4, 15]: 0.60
relative fluorescence index (RFI) [3, 16]: 1.04

FL-1 (mean fluorescence intensity of the cells) [1, 6]: 11.10
FAR (fluorescence activity ratio) [1, 7]: 1.44
FL-1 (mean fluorescence intensity of the cells) [1, 8]: 20.30
FAR (fluorescence activity ratio) [1, 9]: 2.63
SMILES: COc1c2ccoc2c(OCC=C(C)C)c2oc(=O)ccc12 [Compound 2, phellopterin]
effects with doxorubicin (in words) [4]: antagonistic effects
Type of interaction [4, 17]: Antagonism
Combination index (CI) [4, 17]: 2.31
Type of interaction [4, 18]: moderate antagonism
Combination index (CI) [4, 18]: 1.40
Type of interaction [4, 19]: moderate antagonism
Combination index (CI) [4, 19]: 1.33
Type of interaction [4, 20]: antagonism
Combination index (CI) [4, 20]: 1.54
Type of interaction [4, 21]: additive effect
Combination index (CI) [4, 21]: 1.05
Type of interaction [4, 22]: additive effect
Combination index (CI) [4, 22]: 1.03
relative fluorescence index (RFI) [3, 16]: 5.49

FL-1 (mean fluorescence intensity of the cells) [1, 6]: 13.60
FAR (fluorescence activity ratio) [1, 7]: 1.76
FL-1 (mean fluorescence intensity of the cells) [1, 8]: 30.80
FAR (fluorescence activity ratio) [1, 9]: 4.00
SMILES: CC(C)=CCC/C(C)=C/COc1ccc2ccc(=O)oc2c1 [Compound 5, auraptene]
effects with doxorubicin (in words) [4]: antagonistic effects
Combination index (CI) ([4]; ratio 9.2:1, starting concentration 80 μM): 3.16
Type of interaction [4, 23]: strong antagonism
Combination index (CI) [4, 23]: 8.37
Type of interaction [4, 24]: slight antagonism
Combination index (CI) [4, 24]: 1.13
Type of interaction [4, 25]: antagonism
Combination index (CI) [4, 25]: 1.72
Type of interaction [4, 26]: antagonism
Combination index (CI) [4, 26]: 2.06
Type of interaction [4, 27]: strong antagonism
Combination index (CI) [4, 27]: 5.30

FL-1 (mean fluorescence intensity of the cells) [1, 6]: 2.92
FAR (fluorescence activity ratio) [1, 7]: 0.38
FL-1 (mean fluorescence intensity of the cells) [1, 8]: 10.00
FAR (fluorescence activity ratio) [1, 9]: 1.30
SMILES: CC1(C)O[C@H]2CC(=O)OC[C@]23[C@H]2CC[C@@]4(C)[C@H](c5ccoc5)OC(=O)[C@H]5O[C@]54[C@]2(C)C(=O)C[C@@H]13 [Compound 9, limonin]

SMILES: CC(C)=CCOc1c2occc2cc2ccc(=O)oc12 [Compound 1, imperatorin]
FL-1 (mean fluorescence intensity of the cells) [1, 6]: 11.30
FAR (fluorescence activity ratio) [1, 7]: 1.47
FL-1 (mean fluorescence intensity of the cells) [1, 8]: 9.82
FAR (fluorescence activity ratio) [1, 9]: 1.27
Type of interaction [4, 17]: moderate antagonism
Combination index (CI) [4, 17]: 1.29
Type of interaction [4, 18]: additive effect
Combination index (CI) [4, 18]: 1.06
Type of interaction [4, 19]: moderate synergism
Combination index (CI) [4, 19]: 0.75
Type of interaction [4, 20]: moderate antagonism
Combination index (CI) [4, 20]: 1.24
Type of interaction [4, 21]: additive effect
Combination index (CI) [4, 21]: 0.99
Type of interaction [4, 22]: additive effect
Combination index (CI) [4, 22]: 0.99
